{"source": "ChEMBL document CHEMBL4390639", "about": "“Design, Synthesis, and Biological Evaluation of Novel Allosteric Protein Disulfide Isomerase Inhibitors” (J Med Chem, 2019)", "key": {"[1]": {"tested_on": "U-87 MG", "assay": "Down regulation of CSF3 gene expression in human U87MG cells at 16 uM incubated for 4 hrs followed by bromouridine addition during last 30 mins of incubation by TRIzol-reagent based Bru-Seq analysis relative to control", "format": "functional, U-87MG ATCC", "how_it_was_run": "(§1)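 U87MG cells exposed to compound or DMSO vehicle for 4 h, with 2 mM bromouridine added for the final 30 min. Total RNA isolated with TRIzol; Bru-labelled nascent RNA captured on anti-BrdU antibody-conjugated magnetic beads and sequenced. Transcript abundance expressed as RPKM relative to DMSO. Experiment performed once.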"}, "[2]": {"tested_on": "U-87 MG", "assay": "Up regulation of HMOX1 gene expression in human U87MG cells at 16 uM incubated for 4 hrs followed by bromouridine addition during last 30 mins of incubation by TRIzol-reagent based Bru-Seq analysis relative to control", "format": "functional, U-87MG ATCC", "how_it_was_run": "as §1"}, "[3]": {"tested_on": "U-87 MG", "assay": "Up regulation of GCLC gene expression in human U87MG cells at 16 uM incubated for 4 hrs followed by bromouridine addition during last 30 mins of incubation by TRIzol-reagent based Bru-Seq analysis relative to control", "format": "functional, U-87MG ATCC", "how_it_was_run": "as §1"}, "[4]": {"tested_on": "U-87 MG", "assay": "Down regulation of CTHRC1 gene expression in human U87MG cells at 16 uM incubated for 4 hrs followed by bromouridine addition during last 30 mins of incubation by TRIzol-reagent based Bru-Seq analysis relative to control", "format": "functional, U-87MG ATCC", "how_it_was_run": "as §1"}, "[5]": {"tested_on": "A 172", "assay": "Induction of morphological changes in human A172 cells assessed as necroptotic cell death at 20 uM measured after 48 hrs by Giemsa-staining based microscopic analysis", "format": "functional"}, "[6]": {"tested_on": "U-87 MG", "assay": "Down regulation of AC139722.1 gene expression in human U87MG cells at 16 uM incubated for 4 hrs followed by bromouridine addition during last 30 mins of incubation by TRIzol-reagent based Bru-Seq analysis relative to control", "format": "functional, U-87MG ATCC", "how_it_was_run": "as §1"}, "[7]": {"tested_on": "U-87 MG", "assay": "Down regulation of AC010931.3 gene expression in human U87MG cells at 16 uM incubated for 4 hrs followed by bromouridine addition during last 30 mins of incubation by TRIzol-reagent based Bru-Seq analysis relative to control", "format": "functional, U-87MG ATCC"}, "[8]": {"tested_on": "U-87 MG", "assay": "Down regulation of AC124276.2 gene expression in human U87MG cells at 16 uM incubated for 4 hrs followed by bromouridine addition during last 30 mins of incubation by TRIzol-reagent based Bru-Seq analysis relative to control", "format": "functional, U-87MG ATCC"}, "[9]": {"tested_on": "U-87 MG", "assay": "Up regulation of AC005324.3 gene expression in human U87MG cells at 16 uM incubated for 4 hrs followed by bromouridine addition during last 30 mins of incubation by TRIzol-reagent based Bru-Seq analysis relative to control", "format": "functional, U-87MG ATCC", "how_it_was_run": "as §1"}, "[10]": {"tested_on": "U-87 MG", "assay": "Down regulation of GGT4P gene expression in human U87MG cells at 16 uM incubated for 4 hrs followed by bromouridine addition during last 30 mins of incubation by TRIzol-reagent based Bru-Seq analysis relative to control", "format": "functional, U-87MG ATCC"}, "[11]": {"tested_on": "U-87 MG", "assay": "Down regulation of HLA-DQB1 gene expression in human U87MG cells at 16 uM incubated for 4 hrs followed by bromouridine addition during last 30 mins of incubation by TRIzol-reagent based Bru-Seq analysis relative to control", "format": "functional, U-87MG ATCC", "how_it_was_run": "as §1"}, "[12]": {"tested_on": "U-87 MG", "assay": "Cytotoxicity against human U87MG cells assessed as inhibition of cell proliferation at 10 uM measured after 24 hrs treatment followed by 10 days by colony formation assay relative to control"}, "[13]": {"tested_on": "U-87 MG", "assay": "Up regulation of BAG3 gene expression in human U87MG cells at 10 uM incubated for 4 hrs followed by bromouridine addition during last 30 mins of incubation by TRIzol-reagent based Bru-Seq analysis relative to control", "format": "functional, U-87MG ATCC", "how_it_was_run": "as §1"}, "[14]": {"tested_on": "U-87 MG", "assay": "Down regulation of NFIA gene expression in human U87MG cells at 10 uM incubated for 4 hrs followed by bromouridine addition during last 30 mins of incubation by TRIzol-reagent based Bru-Seq analysis relative to control", "format": "functional, U-87MG ATCC", "how_it_was_run": "(§2)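 Nascent transcription (Bru-seq) in U87MG cells: treatment at 10 μM for 4 h, with 2 mM bromouridine added for the final 30 min. Total RNA isolated with TRIzol; Bru-labelled RNA captured using anti-BrdU antibody on magnetic beads, then sequenced. Transcript traces reported as RPKM compared with DMSO-treated cells. Single experiment.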"}, "[15]": {"tested_on": "U-87 MG", "assay": "Down regulation of CHSY3 gene expression in human U87MG cells at 10 uM incubated for 4 hrs followed by bromouridine addition during last 30 mins of incubation by TRIzol-reagent based Bru-Seq analysis relative to control", "format": "functional, U-87MG ATCC"}, "[16]": {"tested_on": "U-87 MG", "assay": "Up regulation of DNAJB1 gene expression in human U87MG cells at 10 uM incubated for 4 hrs followed by bromouridine addition during last 30 mins of incubation by TRIzol-reagent based Bru-Seq analysis relative to control", "format": "functional, U-87MG ATCC", "how_it_was_run": "as §1"}, "[17]": {"tested_on": "U-87 MG", "assay": "Up regulation of MMP1 gene expression in human U87MG cells at 10 uM incubated for 4 hrs followed by bromouridine addition during last 30 mins of incubation by TRIzol-reagent based Bru-Seq analysis relative to control", "format": "functional, U-87MG ATCC", "how_it_was_run": "as §1"}, "[18]": {"tested_on": "U-87 MG", "assay": "Up regulation of CHAC1 gene expression in human U87MG cells at 10 uM incubated for 4 hrs followed by bromouridine addition during last 30 mins of incubation by TRIzol-reagent based Bru-Seq analysis relative to control", "format": "functional, U-87MG ATCC", "how_it_was_run": "as §1"}, "[19]": {"tested_on": "U-87 MG", "assay": "Down regulation of BARD1 gene expression in human U87MG cells at 10 uM incubated for 4 hrs followed by bromouridine addition during last 30 mins of incubation by TRIzol-reagent based Bru-Seq analysis relative to control", "format": "functional, U-87MG ATCC"}, "[20]": {"tested_on": "U-87 MG", "assay": "Up regulation of HMOX1 gene expression in human U87MG cells at 10 uM incubated for 4 hrs followed by bromouridine addition during last 30 mins of incubation by TRIzol-reagent based Bru-Seq analysis relative to control", "format": "functional, U-87MG ATCC", "how_it_was_run": "as §1"}, "[21]": {"tested_on": "U-87 MG", "assay": "Down regulation of HIST1H2BC gene expression in human U87MG cells at 10 uM incubated for 4 hrs followed by bromouridine addition during last 30 mins of incubation by TRIzol-reagent based Bru-Seq analysis relative to control", "format": "functional, U-87MG ATCC"}, "[22]": {"tested_on": "U-87 MG", "assay": "Up regulation of HSPA1B gene expression in human U87MG cells at 10 uM incubated for 4 hrs followed by bromouridine addition during last 30 mins of incubation by TRIzol-reagent based Bru-Seq analysis relative to control", "format": "functional, U-87MG ATCC", "how_it_was_run": "as §1"}, "[23]": {"tested_on": "U-87 MG", "assay": "Up regulation of ADAMTS5 gene expression in human U87MG cells at 10 uM incubated for 4 hrs followed by bromouridine addition during last 30 mins of incubation by TRIzol-reagent based Bru-Seq analysis relative to control", "format": "functional, U-87MG ATCC", "how_it_was_run": "as §1"}, "[24]": {"tested_on": "U-87 MG", "assay": "Down regulation of MYBL1 gene expression in human U87MG cells at 10 uM incubated for 4 hrs followed by bromouridine addition during last 30 mins of incubation by TRIzol-reagent based Bru-Seq analysis relative to control", "format": "functional, U-87MG ATCC", "how_it_was_run": "as §2"}, "[25]": {"tested_on": "U-87 MG", "assay": "Up regulation of INHBA gene expression in human U87MG cells at 10 uM incubated for 4 hrs followed by bromouridine addition during last 30 mins of incubation by TRIzol-reagent based Bru-Seq analysis relative to control", "format": "functional, U-87MG ATCC", "how_it_was_run": "as §1"}, "[26]": {"tested_on": "U-87 MG", "assay": "Down regulation of FBXO43 gene expression in human U87MG cells at 10 uM incubated for 4 hrs followed by bromouridine addition during last 30 mins of incubation by TRIzol-reagent based Bru-Seq analysis relative to control", "format": "functional, U-87MG ATCC", "how_it_was_run": "as §1"}, "[27]": {"tested_on": "U-87 MG", "assay": "Down regulation of C11orf87 gene expression in human U87MG cells at 10 uM incubated for 4 hrs followed by bromouridine addition during last 30 mins of incubation by TRIzol-reagent based Bru-Seq analysis relative to control", "format": "functional, U-87MG ATCC"}}, "note": "Active and inactive are the calls of the source. The calls are words filed in the database; no cut-off is given here."}
{"compound": "COC(=O)c1cccc(/C=C/C(=O)c2cccc(O)c2)c1", "values": [{"measurement": "fold change (FC)", "setting": "[1]", "value": 8.3}, {"measurement": "fold change (FC)", "setting": "[2]", "value": 21.6}, {"measurement": "fold change (FC)", "setting": "[3]", "value": 1.9}, {"measurement": "fold change (FC)", "setting": "[4]", "value": 3.4}, {"measurement": "Activity", "setting": "[5]", "value": "Active"}, {"measurement": "fold change (FC)", "setting": "[6]", "value": 4.7}, {"measurement": "fold change (FC)", "setting": "[7]", "value": 3.2}, {"measurement": "fold change (FC)", "setting": "[8]", "value": 2.9}, {"measurement": "fold change (FC)", "setting": "[9]", "value": 5.3}, {"measurement": "fold change (FC)", "setting": "[10]", "value": 3.3}, {"measurement": "fold change (FC)", "setting": "[11]", "value": 3.7}]}
{"compound": "N#Cc1cccc(/C=C/C(=O)c2ccc(O)cc2)c1", "values": [{"measurement": "inhibition at 10 µM", "setting": "[12]", "value": "< 40", "unit": "%"}]}
{"compound": "CCCCCN(CCCCC)S(=O)(=O)c1ccc(C(=O)/C=C/c2cccc(C#N)c2)cc1", "values": [{"measurement": "fold change (FC)", "setting": "[13]", "value": 17.1}, {"measurement": "fold change (FC)", "setting": "[14]", "value": 2.4}, {"measurement": "fold change (FC)", "setting": "[15]", "value": 2.6}, {"measurement": "fold change (FC)", "setting": "[16]", "value": 16.9}, {"measurement": "fold change (FC)", "setting": "[17]", "value": 32.1}, {"measurement": "fold change (FC)", "setting": "[18]", "value": 40.9}, {"measurement": "fold change (FC)", "setting": "[19]", "value": 2.3}, {"measurement": "fold change (FC)", "setting": "[20]", "value": 27.6}, {"measurement": "fold change (FC)", "setting": "[21]", "value": 2.3}, {"measurement": "fold change (FC)", "setting": "[22]", "value": 107.2}, {"measurement": "fold change (FC)", "setting": "[23]", "value": 9.6}, {"measurement": "fold change (FC)", "setting": "[24]", "value": 2.6}, {"measurement": "fold change (FC)", "setting": "[25]", "value": 27}, {"measurement": "fold change (FC)", "setting": "[26]", "value": 2.7}, {"measurement": "fold change (FC)", "setting": "[27]", "value": 2.4}]}
